Assay results from different studies.
Protocols differ between the studies behind these lines.
Effect on: microbial growth

| Structure (SMILES) | organism | assay | test system | setting | MIC |
| --- | --- | --- | --- | --- | --- |
| CC1(C)S[C@@H]2[C@H](NC(=O)[C@H](N)c3ccccc3)C(=O)N2[C@H]1C(=O)O | Salmonella enterica |  |  | 20 h, pH 7 | 1 µg/mL |
| O=C(O)CN1C(=O)/C(=C/c2c3ccccc3c(-c3ccc(N(c4ccccc4)c4ccccc4)cc3)c3ccccc23)NC1=S | Bacillus cereus | broth dilution | ATCC10876 |  | > 1000 µg/mL |
| CS(=O)(=O)c1ccc([C@@H](O)[C@@H](CF)NC(=O)C(Cl)Cl)cc1 | Salmonella enterica |  | F98, TYPHIMURIUM | 20 h, pH 5.5 | 4 µg/mL |
| C[C@@H](O)[C@H]1C(=O)N2C(C(=O)O)=C(S[C@@H]3CN[C@H](C(=O)N(C)C)C3)[C@H](C)[C@H]12 | Salmonella enterica | broth dilution | ENTERITIDIS | clinical isolate | ≤ 0.5 µg/mL |
| O=C(Nc1ncc([N+](=O)[O-])s1)c1cccnc1F | Helicobacter pylori | broth dilution | 26695 | 27 h | 3.7 µM |
| CCN1CCN(c2cc3c(cc2F)c(=O)c(C(=O)O)cn3C2CC2)CC1 | Salmonella enterica |  | ENTERITIDIS | 20 h, pH 7.2 | 0.0625 µg/mL |
| O=C1NC(=S)S/C1=C\c1c2ccccc2c(-c2ccc(N(c3ccccc3)c3ccccc3)cc2)c2ccccc12 | Bacillus cereus | broth dilution | ATCC10876 |  | > 1000 µg/mL |
| O=C(Nc1ncc([N+](=O)[O-])s1)C1CCCCC1 | Helicobacter pylori | broth dilution | 26695 | 27 h | 1.2 µM |
| O=C1NC(=S)S/C1=C\c1ccc(-c2ccc(N(c3ccccc3)c3ccccc3)cc2)c2ccccc12 | Bacillus cereus | broth dilution | ATCC10876 |  | 1000 µg/mL |
| CO/N=C(\C(=O)N[C@@H]1C(=O)N2C(C(=O)O)=C(CSc3nc(=O)c(=O)[nH]n3C)CS[C@H]12)c1csc(N)n1 | Salmonella enterica |  | F98, TYPHIMURIUM | 20 h, pH 5.5 | 0.25 µg/mL |
| O=c1cc(-c2ccc(O)c(O)c2)oc2cc(O)cc(O)c12 | Helicobacter pylori | broth dilution |  |  | 3.9 µg/mL |
| Oc1ccc(-c2nc(-c3ccc(Oc4ccc(C(F)(F)F)cc4)cc3)no2)cc1 | Bacillus cereus | broth dilution | ATCC13061 |  | 2 µg/mL |
| Cc1cc(NS(=O)(=O)c2ccc(N)cc2)no1 | Salmonella enterica |  | TYPHIMURIUM | 20 h, pH 5.5 | 1020 µg/mL |
| O=C(O)CN1C(=O)/C(=C/c2ccc(-c3ccc(N(c4ccccc4)c4ccccc4)cc3)cc2)NC1=S | Bacillus cereus | broth dilution | ATCC10876 |  | 125 µg/mL |
| O=C(Nc1ncc([N+](=O)[O-])s1)c1ccncc1F | Helicobacter pylori | broth dilution | 26695 | 27 h | 3.7 µM |
